Source: ChEMBL document CHEMBL2346649, “Novel pseudopeptides incorporating a benzodiazepine-based turn mimetic--targeting Mycobacterium tuberculosis ribonucleotide reductase” (Bioorg Med Chem, 2013)

Columns and labels:
[1] = biological target: T1, Ribonucleoside-diphosphate reductase subunit alpha (Mycobacterium tuberculosis, UniProt P9WH75); assay: Displacement of Dansyl-Gly-Ser-Gly-Glu-Asp-Asp-Asp-Trp-Asp-Phe from C-terminal R1 subunit of Mycobacterium tuberculosis ribonucleotide reductase by fluorescence polarization assay
T1 sequence (P9WH75 whole entry): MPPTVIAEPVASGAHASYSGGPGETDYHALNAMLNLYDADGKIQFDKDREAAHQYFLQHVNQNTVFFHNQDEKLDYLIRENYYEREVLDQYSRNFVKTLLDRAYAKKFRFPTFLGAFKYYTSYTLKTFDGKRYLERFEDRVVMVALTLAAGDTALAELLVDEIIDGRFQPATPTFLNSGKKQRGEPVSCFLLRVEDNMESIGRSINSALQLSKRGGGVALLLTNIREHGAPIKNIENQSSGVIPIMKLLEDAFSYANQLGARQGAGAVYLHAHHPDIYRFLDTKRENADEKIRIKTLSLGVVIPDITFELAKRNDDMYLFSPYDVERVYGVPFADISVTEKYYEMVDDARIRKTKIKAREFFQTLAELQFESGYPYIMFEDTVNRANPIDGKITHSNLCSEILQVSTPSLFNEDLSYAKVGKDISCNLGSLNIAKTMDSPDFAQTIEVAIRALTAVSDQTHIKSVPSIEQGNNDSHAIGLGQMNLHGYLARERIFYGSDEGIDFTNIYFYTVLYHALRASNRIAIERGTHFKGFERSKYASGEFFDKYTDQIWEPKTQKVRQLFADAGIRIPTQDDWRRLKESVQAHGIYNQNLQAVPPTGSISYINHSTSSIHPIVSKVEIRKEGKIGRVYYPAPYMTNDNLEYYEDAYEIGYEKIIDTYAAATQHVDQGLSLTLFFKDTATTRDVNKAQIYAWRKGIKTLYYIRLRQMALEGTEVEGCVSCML
In short: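 Competitive fluorescence polarization: compounds compete with a fluorescent probe carrying the R2 C-terminal sequence for binding to M. tuberculosis R1, and dissociation constants (KD2) are derived. Compound stocks are 5–25 mM in 100% DMSO.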

[2] = Inhibition of Mycobacterium tuberculosis ribonucleotide reductase by [3H]CDP assay
In short: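 CDP reduction is read as cpm. IC50 is the concentration giving a 50% cpm reduction, averaged from three separate experiments with standard deviation.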

Compound	Kd [1]	IC50 [2]
CC(=O)N[C@@H](CCC(=O)O)C(=O)N[C@@H](CC(=O)O)C(=O)N[C@@H](CC(=O)O)C(=O)Nc1cccc2c1N[C@@H](Cc1c[nH]c3ccccc13)C(=O)N(CC(=O)N[C@@H](Cc1ccccc1)C(=O)O)C2	81 µM	–
CC(=O)N[C@@H](CCC(=O)O)C(=O)N[C@@H](CC(=O)O)C(=O)N[C@@H](CC(=O)O)C(=O)N[C@@H](CC(=O)O)C(=O)Nc1cccc2c1N[C@@H](Cc1c[nH]c3ccccc13)C(=O)N(CC(=O)N[C@@H](Cc1ccccc1)C(=O)O)C2	27 µM	64 µM
CC(=O)N[C@@H](CC(=O)O)C(=O)Nc1cccc2c1N[C@@H](Cc1c[nH]c3ccccc13)C(=O)N(CC(=O)N[C@@H](Cc1ccccc1)C(=O)O)C2	> 150 µM	–
O=C(O)C[C@H](NC(=O)OCC1c2ccccc2-c2ccccc21)C(=O)Nc1cccc2c1N[C@@H](Cc1c[nH]c3ccccc13)C(=O)N(CC(=O)N[C@@H](Cc1ccccc1)C(=O)O)C2	1.6 µM	–
O=C(O)CN1Cc2cccc(NC(=O)OCC3c4ccccc4-c4ccccc43)c2N[C@@H](Cc2c[nH]c3ccccc23)C1=O	8.1 µM	24 µM
O=C(Nc1cccc2c1N[C@@H](Cc1c[nH]c3ccccc13)C(=O)N(CCO)C2)OCC1c2ccccc2-c2ccccc21	26 µM	171 µM
Ac-EDDDWDF-OH	8.3 µM	20 µM
